Compound activity deposited in PubChem BioAssay by several laboratories.
hERG protect – hERG rescue from dofetilide block, primary screen, cell-based, CHO-hERG, FluxOR thallium flux, dofetilide IC70. dofetilide IC70 present. hit rate 0.51% among 310,000. activation (rescue from dofetilide block), less the hit threshold, % at 10 µM;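 active means activation above the mean of controls blocked by dofetilide plus 5 SD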;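 further: thallium influx through hERG after potassium depolarization seen as dye fluorescence rise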
Target sequence (Q12809 whole entry, looked up): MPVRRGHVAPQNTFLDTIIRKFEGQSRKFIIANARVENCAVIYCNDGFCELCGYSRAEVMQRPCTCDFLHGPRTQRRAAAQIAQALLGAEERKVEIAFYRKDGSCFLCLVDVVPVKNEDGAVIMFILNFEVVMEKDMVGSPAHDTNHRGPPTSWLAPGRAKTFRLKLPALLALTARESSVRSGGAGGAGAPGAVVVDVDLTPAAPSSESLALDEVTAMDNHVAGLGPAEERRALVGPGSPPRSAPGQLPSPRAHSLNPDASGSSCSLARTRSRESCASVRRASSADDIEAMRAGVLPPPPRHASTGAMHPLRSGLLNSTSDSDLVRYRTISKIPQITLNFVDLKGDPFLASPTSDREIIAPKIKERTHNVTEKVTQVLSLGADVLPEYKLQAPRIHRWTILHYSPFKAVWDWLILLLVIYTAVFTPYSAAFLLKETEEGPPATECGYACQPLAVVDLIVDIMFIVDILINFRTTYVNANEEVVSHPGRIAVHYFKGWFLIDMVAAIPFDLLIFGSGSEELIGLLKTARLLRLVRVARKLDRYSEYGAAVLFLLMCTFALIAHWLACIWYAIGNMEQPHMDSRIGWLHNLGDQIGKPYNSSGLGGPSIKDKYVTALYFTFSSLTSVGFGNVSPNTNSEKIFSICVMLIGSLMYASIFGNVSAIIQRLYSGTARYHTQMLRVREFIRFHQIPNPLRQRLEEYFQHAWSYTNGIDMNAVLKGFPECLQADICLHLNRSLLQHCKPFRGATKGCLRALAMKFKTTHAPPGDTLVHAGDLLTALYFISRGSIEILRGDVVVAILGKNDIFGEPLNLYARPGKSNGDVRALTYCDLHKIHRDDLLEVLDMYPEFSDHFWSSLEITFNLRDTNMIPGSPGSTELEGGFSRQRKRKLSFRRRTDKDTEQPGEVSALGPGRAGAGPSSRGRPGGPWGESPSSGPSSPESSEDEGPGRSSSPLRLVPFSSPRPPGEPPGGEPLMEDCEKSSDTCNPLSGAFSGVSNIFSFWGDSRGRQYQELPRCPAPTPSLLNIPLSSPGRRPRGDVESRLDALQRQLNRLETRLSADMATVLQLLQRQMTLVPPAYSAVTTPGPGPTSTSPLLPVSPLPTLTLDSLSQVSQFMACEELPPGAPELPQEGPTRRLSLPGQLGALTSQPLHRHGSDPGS
KCNQ1 act – potentiators or activators of KCNQ1 channel, primary screen, cell-based, thallium flux, high-throughput; AID 2648, 2010; Potassium voltage-gated channel subfamily KQT member 1 (Homo sapiens), P51787; hit rate 0.35% among 310,000; CHO-K1 KCNQ1, thallium flux FluxOR fluorescence; stronger effect = higher value; B-score at 10 µM;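 active means fluorescence ratio B-score, a plate-corrected score, at least three library SD, with initial intensity B-score within 5 SD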
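Assay system: CHO-K1 cells stably expressing KCNQ1; Medium: assay buffer with matched DMSO; Also added: K+/Tl+ depolarizing stimulus; Dosing: single dose; Timing: dye 90 min, compound 20 min, room temperature; Measured by: kinetic FluxOR thallium fluorescence, 10-s 1-Hz baseline, 110-s post-stimulus read; Read-out: peak-minus-minimum fluorescence over initial fluorescence, negative-control normalized, B-scored.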
KCNK3 inh – human KCNK3 channel inhibitors, primary screen, CHO cells, FluxOR thallium flux, B-score; Potassium channel subfamily K member 3 (Homo sapiens), O14649; B-score at 10 µM; hit rate 0.84% among 340,000; FluxOR fluorescence; stronger effect = lower value;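 active means B-score under library mean minus 4 SD, starting fluorescence ratio at most library mean plus 5 SD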;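 further: more negative B-score means stronger inhibition of thallium flux through KCNK3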
KCNQ1 inh – inhibitors of human KCNQ1 channel, primary screen, cell-based, thallium flux, high-throughput; AID 2642, 2010; B-score at 10 µM; Potassium voltage-gated channel subfamily KQT member 1 (Homo sapiens), P51787; hit rate 1.3% among 310,000; CHO-K1 KCNQ1, FluxOR thallium flux fluorescence; stronger effect = higher value;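 active means compounds whose thallium flux B-score, printed positive for inhibition, exceeds three library SD while starting fluorescence stays within three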;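 further: channel opened by potassium depolarization with thallium stimulus after 20 min compound exposure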
KCC2 mod – KCC2 cotransporter modulators, thallium flux, primary screen, cell-based, HEK293 KCC2, FluoZin-2 fluorescence, MLSMR; hit rate 2.2% among 190,000; B-score of Tl+ flux slope (higher = more flux/activation; lower = inhibition) at 10 µM; AID 1456, 2008; KCC2 cells, thallium flux FluoZin-2 fluorescence; Solute carrier family 12 member 5 (Homo sapiens), Q9H2X9;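 active means thallium flux slope and its plate-corrected score both differing from the plate sample mean at a set confidence after two filtering rounds, in either direction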;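 further: slope of fluorescence scaled to starting intensity during 10 to 20 s after thallium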
KCNK9 block – KCNK9 potassium channel inhibitors, primary screen, HEK293 cells, thallium flux; Potassium channel subfamily K member 9 (Homo sapiens), Q9NPC2; FluxOR thallium flux fluorescence; stronger effect = lower value; B-score at 10 µM; hit rate 1.2% among 310,000;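 active means ratio B-score over 3 SD below the library mean, with starting fluorescence within 5 SD of its mean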;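 further: negative B-score means less thallium flux so channel inhibition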
KCC2 secondary – KCC2 modulators in sodium-free buffer, confirmation, cell-based, HEK293 KCC2, thallium flux, secondary assay; AID 1713, 2009; hit rate 15% among 3,700; normalised thallium flux (F/F0 slope) at 10 µM; shares compounds with KCC2 mod; FluoZin2 fluorescence; stronger effect = higher value;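 active means thallium flux slope above the same plate's solvent-only control mean plus 3 SD; inconclusive means the two replicate wells disagree; inactive means no significant difference from solvent-only control wells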
KCC2 bumet counter – thallium flux persisting under bumetanide in KCC2 cells, confirmation, counter-screen for KCC2 modulator project, cell-based, HEK293 KCC2, FluoZin2, secondary assay 3. shares compounds with KCC2 mod. HEK293-KCC2 + bumetanide/ouabain; stronger effect = higher value. normalized thallium flux at 10 µM. hit rate 49% among 3,700;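 active means thallium entry rate above the same plate's blocked-transporter control wells by more than 3 SD; inconclusive means the two repeat wells disagree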;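 further: raw slope of fluorescence over initial fluorescence between 10 and 20 s after thallium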
KCC2 sec2 – KCC2 modulators without ouabain present, confirmation, cell-based, HEK293 KCC2, thallium flux, FluoZin2, secondary assay 2; shares compounds with KCC2 mod; thallium flux FluoZin2 fluorescence; actives lie on both sides; F/F0 rise rate, 10–20 s post-thallium; normalized thallium flux at 10 µM; hit rate 23% among 3,700; AID 1715, 2009;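 active means thallium flux slope more than 3 SD above or below the plate's solvent-only control mean, mostly below; inconclusive means the two repeat wells disagreed; inactive means no significant shift from solvent-only controls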
HEK293 Tl flux – thallium flux modulation in parental HEK cells, confirmation, counter-screen for KCC2 modulator project, cell-based, counterscreen 1 | HEK293 parental cells, thallium flux FluoZin2, ouabain; baseline-ratio fluorescence slope, 10–20 s after thallium | thallium flux rate (normalised fluorescence) at 10 µM | hit rate 46% among 3,700 | AID 1716, 2009 | shares compounds with KCC2 mod;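 active means thallium flux rate significantly above the same plate's solvent-only control wells, beyond their mean plus 3 SD; inconclusive means the two replicate wells gave conflicting results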
KCC2 retest ouab – KCC2 inhibitors and activators, ouabain retest, confirmation, HEK-KCC2 cells | raw Tl+ flux slope (below DMSO = inhibition, above = activation) at 10 µM | hit rate 48% among 3,700 | shares compounds with KCC2 mod | HEK293-KCC2, thallium flux FluoZin2 fluorescence; bidirectional: low = inhibitor, high = activator;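 active means thallium flux slope beyond 3 SD from same-plate DMSO control mean in most replicates, usually higher, sometimes lower; inconclusive means repeat tests gave conflicting results; inactive means no significant difference from controls in most replicates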;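 further: slope of initial-normalized fluorescence between seconds 10 and 20 after thallium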
HEK293 Tl flux2 – native HEK Tl+ uptake effects, second counter-screen – HEK cells, counterscreen 2, counter-screen for KCC2 modulator project, confirmation. shares compounds with KCC2 mod. HEK293 parental, thallium flux FluoZin-2 fluorescence slope. thallium flux slope at 10 µM. hit rate 33% among 3,700;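 active means thallium flux slope above the same plate's solvent-control mean plus 3 SD in both duplicate wells; inconclusive means duplicate wells that disagreed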;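 further: run without ouabain in cells lacking the KCC2 cotransporter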
Numbers stand for hits; i = inactive; ? = inconclusive; nt = no result shown. The list is not random: actives were taken first. Their share in the collection is about 4.1%.

SMILES	hERG protect	KCNQ1 act	KCNK3 inh	KCNQ1 inh	KCC2 mod	KCNK9 block	KCC2 secondary	KCC2 bumet counter	KCC2 sec2	HEK293 Tl flux	KCC2 retest ouab	HEK293 Tl flux2
Cc1nonc1C1CCCN1C(=O)c1cc(COc2ccc(F)cc2Cl)on1 (stereo not drawn)	i	i	i	i	nt	i	i	i	0.0241	?	i	i
CCOC(=O)N1CCN(C(=O)c2ccc3c(=O)n(Cc4ccc(OC)cc4)c(=S)[nH]c3c2)CC1	nt	nt	i	nt	nt	nt	nt	nt	nt	nt	nt	nt
O=C(CCCN1C(=O)c2cccc3cccc(c23)C1=O)N1CCc2ccccc2C1	i	i	i	i	-4.08	i	i	?	0.0241	0.00575	0.0121	i
Cc1cc(C(=O)COC(=O)CCc2nc3ccccc3s2)c(C)n1C	i	i	i	i	-3.2	i	i	?	0.0228	i	0.0156	i
O=C(/C=C/c1ccccc1)NC(=S)NNC(=O)Cc1cccs1	i	i	i	i	6.25	i	i	0.026	i	?	?	i
CCc1c(-c2n[nH]c(=S)n2Cc2ccccc2)csc1C	i	i	i	i	14	i	?	0.066	i	0.017	0.035	0.011
CCN(CC(=O)NCCCN1CCOCC1)S(=O)(=O)c1ccc(F)cc1	i	i	i	i	nt	i	nt	nt	nt	nt	nt	nt
O=[N+]([O-])c1cccc(/C=N/N2CCN(Cc3ccccc3)CC2)c1	i	i	i	i	i	i	nt	nt	nt	nt	nt	nt
C#CCOCCOCCOCCNc1nc(N2CCN(C(=O)[C@H](C)n3cc(CCC(=O)O)nn3)CC2)nc(N2CCN(C(=O)[C@H](CCCCN)n3cc(CCCC)nn3)CC2)n1	nt	nt	i	nt	nt	nt	nt	nt	nt	nt	nt	nt
CC(CCc1ccccc1)NC(=O)C1CCCN(c2nnc(-n3cccc3)s2)C1 (stereo not drawn)	i	i	i	i	-4.4	i	i	i	i	i	0.015	i
O=C(NC(=S)N1CCN(C2CCCCC2)CC1)c1ccccc1	i	i	i	i	35	i	0.033	0.053	0.047	0.03	0.038	0.035
CCN(CC)c1ccc(C(=O)OCC(=O)N(C)Cc2ccccc2)cc1	i	i	i	i	-4.12	i	i	i	i	i	0.0145	i
Cc1ccc(Cl)cc1N1CCN(Cc2nc3c(c(=O)[nH]c(=O)n3C)n2CCc2ccccc2)CC1	i	i	i	i	i	i	nt	nt	nt	nt	nt	nt
CCOC(=O)C1CCCN(C/C(O)=C(\C#N)c2nc(-c3ccc(Cl)cc3)cs2)C1 (stereo not drawn)	i	i	i	i	-3.47	i	i	i	0.0244	i	0.0178	i
O=[N+]([O-])c1ccc2nc(/C=C/c3ccc(Cl)cc3)[nH]c2c1	i	i	i	11	-4.5	i	i	i	i	i	?	i
CC(C)n1c(-c2ccc(N(C)C)cc2)nc2ccccc21	nt	nt	i	nt	-3.3	nt	i	i	i	?	i	i
O=C1OCCC1(c1ccccc1)c1ccccc1	nt	nt	i	nt	nt	nt	nt	nt	nt	nt	nt	nt
S=c1[nH]nc(COc2ccccc2)n1-c1ccc(Cl)cc1	nt	nt	i	nt	nt	nt	nt	nt	nt	nt	nt	nt
O=C(/C=C/c1ccc(Br)cc1)NC(=S)N1CCOCC1	i	i	i	i	8.7	i	i	0.024	i	0.017	0.031	0.019
CSc1ncccc1C(=O)NCCc1ccc(S(N)(=O)=O)cc1	i	i	i	i	nt	i	nt	nt	nt	nt	nt	nt
O=C(NCc1ccccc1F)C(c1ccccc1)c1ccccc1	i	i	i	i	nt	i	nt	nt	nt	nt	nt	nt
Cc1cccc(NC(=O)NCC(c2cccnc2)N2CCOCC2)c1 (stereo not drawn)	i	i	i	i	nt	i	i	i	i	i	i	i
Cc1nc(-c2ccc(S(=O)(=O)N3CCN(c4ccccc4)CC3)cc2)co1	i	i	i	i	nt	i	nt	nt	nt	nt	nt	nt
COc1ccc(CNC(=O)[C@@H](NC(=O)C2CCN(S(=O)(=O)c3ccc(C)cc3)CC2)C(C)C)cc1OC	i	i	i	i	nt	i	nt	nt	nt	nt	nt	nt
COc1ccc(OC)c(N(CC(=O)N2CCN(Cc3ccccc3)CC2)S(C)(=O)=O)c1	i	i	i	i	nt	i	nt	nt	nt	nt	nt	nt
SMILES	hERG protect	KCNQ1 act	KCNK3 inh	KCNQ1 inh	KCC2 mod	KCNK9 block	KCC2 secondary	KCC2 bumet counter	KCC2 sec2	HEK293 Tl flux	KCC2 retest ouab	HEK293 Tl flux2
COc1ccc(C(=O)OCC(=O)NCc2ccc3c(c2)OCO3)cc1S(=O)(=O)N1CCOCC1	nt	nt	i	nt	nt	nt	nt	nt	nt	nt	nt	nt
O=C(COc1ccccc1-c1ccccc1)NN=C1CCCC1	i	i	i	i	-3.4	i	i	i	i	0.005	i	0.0077
CC(C)Oc1cccc(-c2cc(C(=O)NC(=S)N(C)c3ccccc3C(=O)O)c3ccccc3n2)c1	i	i	i	i	4.4	i	?	0.02	i	0.011	?	0.014
COc1ccc(Cl)cc1C(=O)NNC(=S)NC(=O)c1cc(-c2ccccc2)nc2ccccc12	i	8	i	i	4.8	i	i	0.0087	i	0.012	i	i
C[C@H]1COC(=O)[C@@H](NC(=O)OCC2c3ccccc3-c3ccccc32)C/C=C\C[C@H](CC(=O)NCCO)C(=O)N1	nt	nt	i	nt	nt	nt	nt	nt	nt	nt	nt	nt
CC1OC(OC2C(OC3C(O[C@H]4CC[C@]5(C)C6C=C[C@]78OC[C@@]9(CC[C@@H](C)[C@H](C)C97)[C@H](O)C[C@@]8(C)[C@]6(C)CC[C@H]5C4(C)C)OC(C)C(O)C3O)OC(CO)C(O)C2O)C(O)C(O)C1O (stereo partly drawn)	i	i	nt	i	27.5	i	?	0.0251	i	0.0426	?	i
